Assay results collected from several papers.
Mode: inhibitor
rep main protease: Replicase polyprotein 1ab, main protease (rep, Severe acute respiratory syndrome coronavirus 2, UniProt P0DTD1)
rep papain-like protease: Replicase polyprotein 1ab, papain-like protease (rep, Severe acute respiratory syndrome coronavirus 2, UniProt P0DTD1)

For CCC(=O)Oc1cccc2c1C(=O)C=CC2=O, the inhibition was 102% (rep main protease; enzyme activity; 10 µM).
Cn1c(C(=O)Nc2ccc(Cl)cc2)cc2c(=O)n3ccccc3nc21 gave an inhibition of 33% (rep main protease; enzyme activity; 100 µM).
COc1cc2ccc(=O)oc2cc1O has an inhibition of 61% (rep main protease; enzyme activity, fluorescence; 10 µM, pH 7.2).
With O=c1c(O)c(-c2ccc(O)cc2)oc2cc(O)cc(O)c12 the inhibition was 45% (rep main protease; enzyme activity, FRET; 10 µM, 10 min).
Cc1cc(O)c2c(=O)c3c(O)cc(O)c4c5c(O)cc(O)c6c(=O)c7c(O)cc(C)c8c1c2c(c34)c(c78)c65 gave an inhibition of 31.5% (rep main protease; enzyme activity; 20 µM).
For CCN(CC)C(=S)SSC(=S)N(CC)CC, the inhibition was 100% (rep main protease; enzyme activity, fluorescence; 10 µM, pH 7.2).
With O=C1c2cccc(O)c2C(=O)c2c(O)cc(CO)cc21 the inhibition was 10.1% (rep main protease; enzyme activity; 10 µM).
C[C@@H]1O[C@@H](O[C@@H]2[C@@H](O)[C@H](OCCc3ccc(O)c(O)c3)O[C@H](CO)[C@H]2OC(=O)/C=C/c2ccc(O)c(O)c2)[C@H](O)[C@H](O)[C@H]1O gave an inhibition of 34.6% (rep main protease; enzyme activity; 10 µM).
For CC(C(=O)NC[C@H](NC(=O)c1[nH]nc2nc[nH]c(=O)c12)c1ccc2ccccc2c1)=C1CCC1, the inhibition was 15.1% (rep main protease; enzyme activity; 5 µM).
With CCC(CC)COC(=O)[C@H](C)N[P@](=O)(OC[C@H]1O[C@@](C#N)(c2ccc3c(N)ncnn23)[C@H](O)[C@@H]1O)Oc1ccccc1 the inhibition was 87% (Replicase polyprotein 1ab, polymerase (rep, Severe acute respiratory syndrome coronavirus 2, UniProt P0DTD1); enzyme activity in cells; HEK-293T; 10 µM).
CC(C)=CCc1cc(-c2oc3cc(O)cc(O)c3c(=O)c2O)ccc1O gave an inhibition of 59.9% (rep papain-like protease; enzyme activity; 8 µM).
Cc1ccc(-n2cccc2)c(NC(=O)Nc2ccccc2C(F)(F)F)c1 gave an inhibition of 11.4% (rep main protease; enzyme activity; 20 µM).
COc1cc(C[C@@H](C)[C@@H](C)Cc2ccc(O)c(OC)c2)ccc1O has an inhibition of 56.4% (rep papain-like protease; enzyme activity, FRET; 8 µM).
The inhibition of COc1cc(C)cc2c1C(=O)C=CC2=O is reported as -4.4% (rep main protease; enzyme activity; 0.1 µM).
For CC(=O)Nc1ccc(C2NN=C(c3ccc(C(F)(F)F)cn3)N2)cc1 (stereo not drawn), the inhibition was 4.63% (rep main protease; enzyme activity; 20 µM).
For O=C(/C=C/c1ccc(O)c(O)c1)O[C@@H]1C[C@](O)(C(=O)O)C[C@@H](O)[C@H]1O, the inhibition was 12.5% (rep papain-like protease; enzyme activity; 50 µM).
With CC1=C2CC(C(=O)N[C@@H]3CN(C(=O)c4cc5ccccc5o4)Cc4nccn4C3)=CN=C2NN1 the inhibition was 11.3% (rep main protease; enzyme activity; 5 µM).
CC(=O)Nc1ccc(-c2cnc(/N=C\c3cc4ccccc4nc3Cl)s2)cc1 has an inhibition of 39% (rep papain-like protease; enzyme activity; 10 µM).
For CN(C(=O)[C@H](Cc1ccccc1)NC(=O)[C@@H](NC(=O)OCc1ccccc1)C(C)(C)C)N(C#N)CCC(N)=O, the inhibition was 100% (rep main protease; enzyme activity, fluorescence; 50 µM, pH 7.2).
O=C(O)[C@H]1O[C@@H](Oc2cc3oc(-c4ccccc4)cc(=O)c3c(O)c2O)[C@H](O)[C@@H](O)[C@@H]1O gave an inhibition of 97.6% (rep main protease; enzyme activity; 100 µM).
For Cc1cccn2c(=O)c3cc(C(=O)Nc4ccc(N(C)C)cc4)n(C)c3nc12, the inhibition was 3.5% (rep main protease; enzyme activity; 1 µM).
For Oc1ccc([C@H]2COc3cc(O)ccc3C2)cc1, the inhibition was 18.5% (rep main protease; enzyme activity; 50 µM).
S=c1[nH]c2ccccc2s1 has an inhibition of 63.6% (rep main protease; enzyme activity; 20 µM).
The inhibition of O=C(/C=C/c1ccc(O)c(O)c1)OC1CC(OC(=O)/C=C/c2ccc(O)c(O)c2)(C(=O)O)CC(O)C1O (stereo not drawn) is reported as 87.3% (rep main protease; enzyme activity; 100 µM).
O=C(O)[C@]1(O)C[C@@H](O)[C@@H](O)[C@H](O)C1 gave an inhibition of less than 25% (rep main protease; enzyme activity, FRET; 10 µM, 10 min).
For Cc1cc(OCc2ccccc2)c2c(c1)C(=O)C=CC2=O, the inhibition was 91.1% (rep main protease; enzyme activity; 1 µM).
For Clc1nc2ccccc2cc1/C=N\c1ccc(-c2nc3ccccc3[nH]2)cc1, the inhibition was 25.3% (rep papain-like protease; enzyme activity; 100 µM).
The inhibition of O=c1n(-c2ccc(F)cc2)nc2n1CCCN2 is reported as 10.2% (rep main protease; enzyme activity; 20 µM).
The inhibition of O=c1cc(-c2ccc(O)cc2)oc2cc(O)c(O)c(O)c12 is reported as 102% (rep main protease; enzyme activity; 100 µM).
For Cc1cc(NC(=O)c2cc3c(=O)n4cccc(C)c4nc3n2C)ccc1Br, the inhibition was 30% (rep main protease; enzyme activity; 10 µM).
O=c1c(O)c(-c2ccc(O)c(O)c2)oc2cc(O)cc(O)c12 gave an inhibition of greater than 50% (rep main protease; enzyme activity, FRET; 10 µM, 10 min).
For Cn1c(C(=O)Nc2ccc3c(c2)OCCO3)cc2c(=O)n3ccccc3nc21, the inhibition was 31% (rep main protease; enzyme activity; 1 µM).
COc1cccc2c1C(=O)C(C(C)=O)=CC2=O has an inhibition of 35.2% (rep main protease; enzyme activity; 0.1 µM).
CCc1ccc(C2C(c3ccccc3)=C(O)C(=O)N2c2ccc(Cl)cc2)cc1 (stereo not drawn) has an inhibition of 16.8% (rep main protease; enzyme activity; 20 µM).
The inhibition of CCc1ccc(NC(=O)c2cc3c(=O)n4ccccc4nc3n2C)cc1 is reported as 28% (rep main protease; enzyme activity; 10 µM).
The inhibition of C/N=c1\nc(-c2ccccc2)n(-c2ccccc2)s1 is reported as 96.7% (rep main protease; enzyme activity; 20 µM).
The inhibition of O=c1[nH]c(CCl)nc2sc3c(c12)CCCC3 is reported as 29.2% (rep main protease; enzyme activity; 20 µM).
The inhibition of CCOC(=O)COc1cc(C)cc2c1C(=O)C=CC2=O is reported as 29.6% (rep main protease; enzyme activity; 0.1 µM).
The inhibition of Cc1ccc(NC(=O)Nc2cccnc2)cc1Cl is reported as -7.73% (rep main protease; enzyme activity; 20 µM).
The inhibition of O=C1C=CC(=O)c2ccccc21 is reported as 97.7% (rep main protease; enzyme activity; 10 µM).
COc1cc(O)c2c(=O)c(O)c(-c3ccc(O)c(O)c3)oc2c1 has an inhibition of 52% (rep main protease; enzyme activity; 20 µM).
For COc1ccc2nc(Cl)c(/C=N/c3ccc(-c4nc5ccccc5[nH]4)cc3)cc2c1, the inhibition was 2.1% (rep papain-like protease; enzyme activity; 10 µM).
